Hits are enriched below; roughly 2.7% of the tested compounds scored in any of these assays.
RAM inhibit: inhibitors of the yeast RAM network, primary screen, dse1pr::URA3 reporter, 5-FOA selection; inhibition, % at 50 µM; AID 868, 2007; S. cerevisiae dse1pr::URA3 reporter, 5-FOA growth OD615, 2 d; analog-sensitive cbk1-as2 kinase mutant strain; 1.8% of 190,000 active;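 active means inhibition above a set limit, 3 SD over mean compound inhibition, cut at about 8.4% in these data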;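 further: 0% = DMSO-only wells with no growth and 100% = 10 µM 1-NA-PP1 full growth; inhibition rescues growth on 5-FOA so higher OD means more RAM inhibition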
BB579 growth dn: growth inhibitors of yeast BB579 in restrictive medium, primary screen, yeast lifespan-shortening project, S. cerevisiae | AID 804, 2007 | inhibition, % at 10 µM | 0.51% of 140,000 active | OD615, 48 h;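 active means inhibition above a set limit, 3 SD over the mean compound inhibition, cut at about 44% in these data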
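test system = yeast BB579 (DeaD) | buffer or medium = restrictive CSMM-D medium | doses = single compound dose of 10 µM, 0.25% DMSO final | times = 4 h preincubation and 48 h exposure at 30 °C | technique = culture absorbance at 615 nm | benchmarks = amphotericin B 10 µg/mL, positive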
Yeast lifespan up: compounds extending yeast replicative lifespan, primary screen, S. cerevisiae, OD615; S. cerevisiae growth with nicotinamide; deaD strain in restrictive glucose medium; inhibition of the nicotinamide effect, % at 10 µM; 0.68% of 130,000 active; AID 775, 2007;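 active means inhibition above a set limit, placed 3 SD over the median of all compounds, cut at about 26% in these data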;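 further: 0% = nicotinamide-treated wells and 100% = cells grown without nicotinamide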
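Assay system: engineered S. cerevisiae DeaD replicative-lifespan strain, galactose-grown log-phase cells; Buffer or medium: CSMM-D glucose medium, restrictive; Probe or stimulus: nicotinamide 1.5 mM; Compound: single dose 10 µM compound, 0.25% DMSO; Schedule: 4 h preincubation then 48 h treatment at 30 °C; Technique: OD615 measurement.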
SDO1 yeast rescue: growth rescue of sdo1-depleted yeast, primary screen, S. cerevisiae, bone marrow failure model; 0.21% of 140,000 active; S. cerevisiae sdo1-depleted JHY4D growth rescue, OD600 30 h; stronger effect = higher value; pdr5 snq2 efflux-pump mutant strain; AID 817, 2007; z-score at 10 µM;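 active means z-score above 3 at both the 24 hr and the 30 hr optical density reads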;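 further: z-score against mean and SD of all compound wells on the same plate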
* = called active by the depositor; nt = no result shown.

SMILES	RAM inhibit	BB579 growth dn	Yeast lifespan up	SDO1 yeast rescue
CC(=O)O/N=C/c1c(N2CCOCC2)n(C)c2ccccc12	-0.1	78.7*	-9.5	-1.23
CCc1ccccc1N(C1=NCCCS1)S(=O)(=O)c1ccc(C(C)(C)C)cc1	4.6	-33.0	2.7	-0.16
COc1ccc(C(=O)/C=C/c2cccs2)c(OC(=O)c2cccc([N+](=O)[O-])c2)c1	9.3*	-70.6	-10.3	-1.57
Cn1c(=O)c2c(=O)cc(NNC(=O)C(C)(C)C)[nH]c2n(C)c1=O	-0.1	-1.5	27.9*	-0.29
CCCC(=O)C1C(=O)CC(CC(C)SCC)CC1=O (stereo not drawn)	-1.3	-35.7	96.8*	0.27
O=C1ON=C(c2ccccc2)/C1=C/c1ccc(-c2ccccc2[N+](=O)[O-])o1	5.3	22.2	42.4*	-1.23
COC(=O)c1ccc(C(=O)OC)c(NC(=O)CSCc2ccc(Br)cc2)c1	11.0*	-31.3	-2.2	0.15
CCOC(=O)/C(C#N)=C1\Nc2ccccc2N=C1N(CC(C)C)CC(C)C	8.9*	-99.0	12.5	-0.84
COc1cc(CNC2CCCC2)cc(Br)c1OCC(=O)Nc1ccccc1C	0.3	nt	nt	nt
Cc1cc(C)c2c(N=NN3CCCCC3)[nH]nc2n1	-0.8	85.3*	-7.9	-0.37
Cc1ccc(-c2noc(CCC(=O)NCCN3CCN(Cc4ccccc4)CC3)n2)cc1	0.6	-15.6	-1.5	0.77
CCCCCCCC(=O)N/N=C(/C)c1c(O)cc(C)oc1=O	-0.9	-13.0	40.2*	0.54
Cc1cc(C)n(Cc2ccc(Cl)cc2Cl)c(=O)c1S(=O)(=O)c1ccccc1	8.9*	-90.2	-5.2	-1.55
CCOCCCNC(=O)c1cc2c(-c3ccc(Cl)cc3)nn(C)c2s1	9.0*	-23.4	-4.8	-1.3
N=C1/C(=C/c2cccn2-c2ccc([N+](=O)[O-])cc2)C(=O)N=C2SC=CN12	10.2*	-25.7	-6.2	-0.55
CCOC(=O)n1c(=O)n(Cc2ccccc2C)c2ccccc21	0.4	nt	nt	nt
O=C(O)/C=C/C(=O)Nc1ccc(NC(=O)c2ccccc2)c(Cl)c1	0.8	nt	nt	nt
c1ccc(-c2ccc(-n3ccnc3)cc2)cc1	2.5	-33.1	-13.5	-0.91
COc1ccccc1NC(C#N)c1ccccc1OCc1ccccc1 (stereo not drawn)	-0.1	-29.2	30.5*	-0.75
COc1ccc(C(=O)NCC(C)(C)SCc2c(C)cc(C)cc2C)cc1	9.3*	-61.4	-6.4	-1.14
COc1ccc(Cc2n[nH]c(=S)n2N)cc1OC	2.0	nt	nt	nt
COC(=O)/C(=C1/Oc2cc(C)oc(=O)c2S1)C(F)(F)F	1.5	-19.4	47.4*	-0.7
CCC(C(=O)NC1CCCCC1)N(Cc1cccs1)C(=O)c1snc(C(N)=O)c1N (stereo not drawn)	-0.2	nt	nt	nt
Cc1ccc(OCCOC(=O)c2sc(=S)n(C)c2C)cc1	2.4	nt	nt	nt
CC(OC(=O)c1ccc(S(=O)(=O)N(C)c2ccccc2)cc1)C(=O)NCCC1=CCCCC1 (stereo not drawn)	8.8*	-14.6	3.2	-0.24
SMILES	RAM inhibit	BB579 growth dn	Yeast lifespan up	SDO1 yeast rescue
O=C(COc1ccc(Cl)cc1)NC1=NN(c2ccccc2)C(=O)C1	-0.5	61.6*	0.3	0.37
COc1ccc([N+](=O)[O-])cc1NC(=O)CSCc1ccccc1C	8.6*	-54.0	0.9	-0.91
COc1ccc(-n2nc3c(c2NC(=O)c2ccc(S(=O)(=O)N4CCOCC4)cc2)CS(=O)C3)cc1 (stereo not drawn)	0.8	nt	nt	nt
NS(=O)(=O)c1ccc(NC(=O)CSc2nc3ccccc3[nH]2)cc1	1.2	nt	nt	nt
O=C(NC12CC3CC(CC(C3)C1)C2)c1ccccc1O	2.0	-34.8	5.8	-2.41
COc1ccc(C(CNC(=O)c2cccc(Br)c2)N2CCCC2)cc1 (stereo not drawn)	0.0	-36.0	122.7*	-0.04
CCN(CC)S(=O)(=O)c1cccc(NC(=O)COC(=O)c2cccs2)c1	0.4	nt	nt	nt
Cc1nc2c(c(-c3ccccc3)c1C#N)C(=O)c1ccccc1-2	3.9	-35.5	-17.2	-1.14
CCOc1cc(/C=C2/C(=O)ON=C2C)ccc1OCc1ccccc1F	7.1	-42.0	56.2	-0.89
Cc1nc2c(c(C)c1C#N)C(=O)c1ccccc1-2	5.2	64.0*	-6.6	-0.26
CCOc1ccc(C(C)=O)cc1N1C(=O)C2C3C=CC(C3)C2C1=O (stereo not drawn)	3.1	-12.1	-4.5	-0.16

High-throughput results deposited in PubChem BioAssay by several laboratories.
